Bioassay records as filed in PubChem BioAssay.
KCNQ1 block – blocks the human KCNQ1 potassium channel | P51787 | CHO-K1 KCNQ1, FluxOR thallium flux fluorescence; hits give high values | B-score at 10 µM | 1.3% of 310,000 active;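 active = compounds whose thallium flux B-score, printed positive for inhibition, exceeds three library SD while starting fluorescence stays within three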;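 also: channel opened by potassium depolarization with thallium stimulus after 20 min compound exposure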
KCNQ1 pot – potentiators or activators of human KCNQ1 potassium channel; AID 2648; B-score at 10 µM; 0.35% of 310,000 active; CHO-K1 KCNQ1, thallium flux FluxOR fluorescence; hits give high values;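 active = fluorescence ratio B-score, a plate-corrected score, at least three library SD, with initial intensity B-score within 5 SD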
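Schedule – 37 °C overnight plating, 90-min dark dye load, 20-min compound pretreatment · System – stable KCNQ1 CHO-K1 line · Probe or stimulus – thallium- and potassium-containing depolarizing buffer · Measured by – kinetic FluxOR fluorescence, 10 s baseline plus 110 s post-stimulus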
KCNK9 inh – human KCNK9 channel inhibition | Q9NPC2 | HEK293 KCNK9, FluxOR thallium flux fluorescence; hits give low values | B-score at 10 µM | 1.2% of 310,000 active | AID 488922;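 active = ratio B-score over 3 SD below the library mean, with starting fluorescence within 5 SD of its mean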;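 also: negative B-score means less thallium flux so channel inhibition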
Target sequence (Q9NPC2 whole entry, looked up): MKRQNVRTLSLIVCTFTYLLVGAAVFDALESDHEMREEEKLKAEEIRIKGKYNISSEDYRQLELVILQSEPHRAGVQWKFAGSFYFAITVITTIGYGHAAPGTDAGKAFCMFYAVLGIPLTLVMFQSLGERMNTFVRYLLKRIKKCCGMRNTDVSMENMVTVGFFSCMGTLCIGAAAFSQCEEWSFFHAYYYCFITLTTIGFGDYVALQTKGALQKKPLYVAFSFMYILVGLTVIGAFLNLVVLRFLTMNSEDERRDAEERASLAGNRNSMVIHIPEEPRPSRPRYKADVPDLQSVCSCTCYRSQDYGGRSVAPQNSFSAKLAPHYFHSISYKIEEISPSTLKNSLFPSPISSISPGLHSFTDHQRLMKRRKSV
KCNK3 inh – human KCNK3 channel inhibition, primary screen | CHO-KCNK3 thallium flux, FluxOR fluorescence; hits give low values | B-score at 10 µM | 0.84% of 340,000 active;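 active = B-score under library mean minus 4 SD, starting fluorescence ratio at most library mean plus 5 SD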;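 also: more negative B-score means stronger inhibition of thallium flux through KCNK3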
Kir21 inh – inhibitors of mouse Kir2.1 inward-rectifier potassium channel. AID 1672. B-score at 10 µM. 0.85% of 310,000 active. P35561. HEK293-Kir2.1, FluxOR thallium flux fluorescence; hits give low values;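 active = fluorescence ratio B-score at or below minus 3 SD of library scores, with starting-brightness B-score within 2 SD, cut at about -4.2 in these data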;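 also: channel flux triggered by added potassium and thallium sulfate stimulus; B-score of peak minus minimum fluorescence over baseline after thallium stimulus; more negative B-score means stronger Kir2.1 block with less thallium influx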
hERG protect – shields human hERG channel from block by proarrhythmic agents; 0.51% of 310,000 active; Q12809; activation (rescue from dofetilide block), less the hit threshold, % at 10 µM; CHO-hERG, FluxOR thallium flux, dofetilide IC70 present; AID 1511;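 active = activation above the mean of controls blocked by dofetilide plus 5 SD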;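 also: thallium influx through hERG after potassium depolarization seen as dye fluorescence rise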
Numbers without * were called inactive; i = inactive; . = no result given. Rows were chosen to be rich in hits. Some 3.7% of all compounds tested hit in one or more screens of this group.

SMILES	KCNQ1 block	KCNQ1 pot	KCNK9 inh	KCNK3 inh	Kir21 inh	hERG protect
COc1cc(CNc2ncnc3c2[nH]c2ccc(C)cc23)cc(OC)c1	i	i	i	i	0.16	-13
COc1ccc(C2c3ccc4ccccc4c3Oc3ncn(CCCN(C)C)c(=N)c32)cc1 (stereo unspecified)	i	i	i	i	-7.2*	-14
COc1ccccc1-c1cc(C(F)(F)F)nc(NCc2ccco2)n1	i	i	-7.3*	i	-0.17	-22
COC(=O)c1cc(CNC(=O)Cc2ccsc2)ccc1OC	i	i	i	i	0.01	-5
COc1ccc(CNCCC(c2ccccc2)c2ccc3c(c2)OCO3)cc1 (stereo unspecified)	i	i	i	i	-8.1*	-16
c1ccc(C2c3[nH]c4ccccc4c3CCN2Cc2cccn2-c2ccccn2)nc1 (stereo unspecified)	i	i	i	i	-0.53	-19
Cc1cc(NC(=O)C2CCCCC2C(=O)O)ccc1NC(=O)c1ccccc1 (stereo unspecified)	i	i	i	i	-0.46	-10
O=C(NCc1ccncc1)c1ccccc1Nc1ccc(SC(F)F)cc1	i	i	i	i	-0.53	-2
O=C(Nc1cccc2ccccc12)N(CCO)C1CCS(=O)(=O)C1 (stereo unspecified)	i	i	i	i	-0.04	-3
CC1=C(C(=O)Nc2ccccc2)C(c2ccco2)C(C#N)=C(SCC(=O)OC(C)C)N1 (stereo unspecified)	i	i	i	-9.8*	0.39	-25
Cc1ccc(C(OCC(O)CNC(CO)C(O)c2ccc([N+](=O)[O-])cc2)c2ccccc2)cc1 (stereo unspecified)	i	i	i	i	-5.2*	-17
CC(=O)C1=C(C)NC(SCC(=O)c2ccc(F)cc2)=C(C#N)C1c1ccco1 (stereo unspecified)	i	i	i	i	-0.88	-8
COC(=O)C1=C(C)N(Cc2ccccc2)C(=S)N[C@H]1c1cccc(F)c1	i	i	i	i	-0.04	-12
Cc1ccccc1NC(=S)c1ccc2ccccc2n1	i	i	i	i	-0.17	-8
Cc1[nH]c2ccccc2c1/C=N/NC(N)=S	i	i	i	i	-0.04	-12
CCSc1ccc([C@@H]2[C@H]3C(=O)N(C)C(=O)[C@H]3[C@]3(C(=O)OC)CCCCN23)cc1OC	.	.	.	i	.	.
COc1cccc(C(C)NC(=O)Nc2cccc(C(F)(F)F)c2)c1 (stereo unspecified)	i	i	-6.8*	i	-0.05	-7
CCn1c(SCC(=O)OCC(=O)N2c3ccccc3NC(=O)C2(C)C)nnc1-c1ccco1	i	i	i	i	-1.5	7.0*
CCCCn1c(-c2ccccc2)cnc1SCC(=O)NCCc1ccc(OC)c(OC)c1	i	i	i	i	-6.3*	-12
CCOC(=O)c1cc(C(=O)NN)c(C)nc1C	i	i	i	i	1.6	-8
Cc1ccc(/C=C/C(=O)c2ccccc(=O)c2O)cc1C	i	34*	i	i	-0.38	9.1*
CC1CCN(C(=S)NC(=O)c2ccccc2)CC1	i	i	i	i	0.29	-6
Clc1ccc(Cl)c(OCCCCNCc2ccccc2)c1	i	i	i	i	-12*	-16
CC1CC(C)CN(C(=O)CN2C(=O)NC(c3ccccc3)(c3ccccc3)C2=O)C1 (stereo unspecified)	.	.	.	i	.	.
O=C(CNC(=O)Cc1cccc2ccccc12)NCc1ccc(F)cc1	i	i	i	i	-5.2*	-9
SMILES	KCNQ1 block	KCNQ1 pot	KCNK9 inh	KCNK3 inh	Kir21 inh	hERG protect
N#CC1=C(N)C(C#N)(C#N)[C@H](c2ccoc2)[C@H]2CN(Cc3ccccc3)CC=C12	i	i	-8.8*	i	-6.8	-30
CCC(=O)N(CC)c1nc(-c2ccc(OC)cc2)cs1	i	i	i	i	-0.02	9.0*
O=C(NC(Nc1ncc(S(=O)(=O)c2ccc([N+](=O)[O-])cc2)s1)(C(F)(F)F)C(F)(F)F)c1ccc(Cl)cc1	i	i	i	i	-6.9*	-22
OC(CNCCC(c1ccccc1)c1ccccc1)COc1ccccc1 (stereo unspecified)	i	i	i	i	-6.5*	-20
Cc1ccc(-n2c(-c3cc(-c4ccco4)[nH]n3)n[nH]c2=S)c(Br)c1	6*	i	i	i	-0.25	-15
CCC1=NN2C(=N)/C(=C\c3cccn3-c3ccc(C)c(C)c3)C(=O)N=C2S1	i	i	i	i	3.1	-14
Nc1c(S(=O)(=O)c2ccccc2)c2nc3ccccc3nc2n1Cc1ccco1	i	i	i	i	-2.4	-14
NC(=O)c1ccccc1N/C=C/C(=O)c1ccccc1	i	i	i	i	0.08	-17
Nc1cc(=O)[nH]c(SCc2nc3ccccc3n2Cc2ccccc2)n1	i	i	i	i	0.16	6.1*
c1coc(CN=C2NC(=NCc3ccco3)c3ccccc32)c1	i	i	i	i	-6.2*	-7
CC(C)Cn1c(-c2cccs2)nc2ccccc21	i	i	i	i	-4.5*	-5
CC(C)OC(=O)/C(=C\c1ccc2c(c1)c1ccccc1n2C)NC(=O)c1ccccc1	i	i	-7.9*	i	-1.5	-8
COc1ccc(S(=O)(=O)Nc2c(C)ccc3nsnc23)cc1OC	i	i	i	i	-5.1*	-3
CC[C@]12c3[nH]c4cc(-c5ccco5)ccc4c3CCN1C(=O)[C@@H](CC(=O)NC(C)(C)C)C[C@@H]2C(=O)N1CCN(C(=O)c2ccco2)CC1	.	.	.	i	.	.
Cc1ccc(OCC(O)Cn2c(=N)n(CCN3CCCCC3)c3ccccc32)cc1 (stereo unspecified)	i	i	i	i	-4.3*	-19
O=C(CSc1ncccn1)NCc1ccc2c(c1)OCO2	i	i	i	i	1	-1
CN(C)CCCNC(=O)c1ccc(-c2nc(-c3ccc(Cl)cc3)cs2)cc1	i	i	-7.2*	i	-4.7*	-39
CSc1ccc(NC(=O)Nc2cc(C)ccn2)cc1	i	i	i	i	-0.06	0
